Numbering of substitutions follows the chain as printed.
Assays:
[1] = biological target: T1, Neuronal acetylcholine receptor; alpha4/beta2 (Rattus norvegicus) (UniProt P09483+P12390); experiment: (§1) The compound was evaluated for percentage inhibition of binding of [3H]- nicotine to Nicotinic acetylcholine receptor alpha4-beta2 in Rat Cerebral Cortical Membranes; type: protein-complex assay; design: concentration or dose not given beside the values; settings: concentration not given here
Procedure, shortened: (§2)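 Rat cerebral cortex membranes with 0.2 nM [3H]nicotine in HEPES binding buffer pH 7.4 containing 200 µM diisopropyl fluorophosphate. Incubation was 120 min at 0–4 °C, in triplicate. Nonspecific binding used 1 µM nicotine. Samples were filtered through polyethylenimine-soaked GF/B filters and counted.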

[2] = biological target: T2, Muscarinic acetylcholine receptor M1 (Rattus norvegicus) (UniProt P08482); experiment: Percentage inhibition of binding of [3H]quinuclidinyl benzilate to muscarinic acetylcholine receptor M1 in rat cerebral cortical membranes; type: cell membranes; design: concentration or dose not given beside the values; settings: Membrane, concentration not given here
T2 sequence (whole entry): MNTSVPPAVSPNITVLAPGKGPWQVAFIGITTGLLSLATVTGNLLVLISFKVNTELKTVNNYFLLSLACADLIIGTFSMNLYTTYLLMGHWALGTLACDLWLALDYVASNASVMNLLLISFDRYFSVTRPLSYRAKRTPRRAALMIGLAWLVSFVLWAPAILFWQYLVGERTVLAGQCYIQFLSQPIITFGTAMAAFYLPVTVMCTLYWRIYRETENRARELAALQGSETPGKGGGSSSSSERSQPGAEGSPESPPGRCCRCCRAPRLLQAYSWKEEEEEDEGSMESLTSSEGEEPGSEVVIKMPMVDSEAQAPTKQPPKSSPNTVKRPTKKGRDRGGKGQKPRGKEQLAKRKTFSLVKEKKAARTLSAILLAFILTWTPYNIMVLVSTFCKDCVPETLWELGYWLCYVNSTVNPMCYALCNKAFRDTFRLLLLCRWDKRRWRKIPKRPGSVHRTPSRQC
Procedure, shortened: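 Rat cerebral cortex membranes were homogenised in 50 mM Tris-HCl pH 7.4 and diluted in HEPES binding buffer. They were incubated with 0.2 nM [3H]quinuclidinyl benzilate in 20 mM HEPES pH 7.4 with 10 mM MgCl2 and 100 mM NaCl for 30 min at 37 °C, in triplicate. Nonspecific binding used 1 µM atropine. Filtration was followed by scintillation counting.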

[3] = biological target: T1, Neuronal acetylcholine receptor; alpha4/beta2 (Rattus norvegicus); experiment: Inhibition of binding of [3H]nicotine to Nicotinic acetylcholine receptor alpha4-beta2 in rat cerebral cortical membranes at 100 uM concentration; type: cell membranes; settings: Membrane
Procedure, shortened: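 [3H]nicotine (0.2 nM) binding to rat cortical membranes, with 200 µM diisopropyl fluorophosphate, 120 min at 0–4 °C, triplicate. Nonspecific binding with 1 µM nicotine. Percent inhibition at 100 µM test agent; mean ± SEM, n = 4.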

[4] = biological target: T3, Muscarinic acetylcholine receptor M1 (Homo sapiens) (UniProt P11229); experiment: Percentage inhibition of binding of [3H]quinuclidinyl benzilate to muscarinic receptors in membranes of CHO cells transfected with Muscarinic acetylcholine receptor M1; type: cell membranes; settings: concentration not given here
T3 sequence (whole entry): T2 sequence (whole entry) with V5A, S254T, S309P, K320R, G337A, V413I
Procedure, shortened: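 Membranes from CHO cells expressing human M1–M4 receptors in 25 mM sodium phosphate pH 7.4 with 5 mM MgCl2, 30 min at 37 °C, triplicate. [3H]quinuclidinyl benzilate was 0.2 nM for M1 and M3 and 0.1 nM for M2 and M4. Nonspecific binding used 10 µM atropine for M1 and 1 µM for the others.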

[5] = biological target: T4, Neuronal acetylcholine receptor; alpha4/beta2 (Rattus norvegicus, UniProt P09483+P12390); experiment: Inhibition of binding of [3H]nicotine to Nicotinic acetylcholine receptor alpha4-beta2 in rat cerebral cortical membranes; type: cell membranes, Membrane; procedure, shortened: as §2
[6] = biological target: T4, Neuronal acetylcholine receptor; alpha4/beta2; experiment: as §1; type: protein-complex assay; procedure, shortened: as §2
[7] = biological target: T5, Muscarinic acetylcholine receptor M1 (Rattus norvegicus, UniProt P08482); experiment: Inhibition of binding of [3H]oxotremorine M to Muscarinic acetylcholine receptor M1 in rat cerebral cortical membranes; type: cell membranes, Membrane
T5 sequence (P08482 whole entry): T2 sequence (whole entry)
Procedure, shortened: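 Agonist radioligand assay: rat cortical membranes with 2 nM [3H]oxotremorine M in 25 mM sodium phosphate pH 7.4 with 5 mM MgCl2, 2 h at 25 °C, in triplicate. Nonspecific binding used 5 µM atropine. Filtration followed by scintillation counting.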

[8] = biological target: T6, Muscarinic acetylcholine receptor M4 (Homo sapiens, UniProt P08173); experiment: Inhibition of binding of [3H]quinuclidinyl benzilate to muscarinic receptors in membranes of CHO cells transfected with Muscarinic acetylcholine receptor M4; type: cell membranes
T6 sequence (P08173 whole entry): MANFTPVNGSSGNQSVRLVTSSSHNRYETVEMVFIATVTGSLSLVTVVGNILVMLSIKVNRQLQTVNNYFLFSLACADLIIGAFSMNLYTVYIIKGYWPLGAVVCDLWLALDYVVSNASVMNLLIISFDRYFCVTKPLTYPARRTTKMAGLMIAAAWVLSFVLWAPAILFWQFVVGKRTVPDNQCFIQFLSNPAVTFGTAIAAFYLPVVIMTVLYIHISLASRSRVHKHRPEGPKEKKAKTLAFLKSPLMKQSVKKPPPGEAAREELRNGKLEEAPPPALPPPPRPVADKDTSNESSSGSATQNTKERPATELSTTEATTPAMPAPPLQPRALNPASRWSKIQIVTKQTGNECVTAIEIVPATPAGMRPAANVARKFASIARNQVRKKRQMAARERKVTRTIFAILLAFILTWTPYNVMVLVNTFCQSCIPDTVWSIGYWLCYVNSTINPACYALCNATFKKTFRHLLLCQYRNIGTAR

[9] = biological target: Muscarinic acetylcholine receptor M2 (Homo sapiens) (UniProt P08172); experiment: Inhibition of binding of [3H]quinuclidinyl benzilate to Muscarinic acetylcholine receptor M2 in membranes of transfected CHO cells
[10] = biological target: Muscarinic acetylcholine receptor M4 (Homo sapiens) (UniProt P08173); experiment: Inhibition of binding of [3H]quinuclidinyl benzilate to Muscarinic acetylcholine receptor M4 in membranes of transfected CHO cells
[11] = biological target: T7, Muscarinic acetylcholine receptor M2 (Homo sapiens, UniProt P08172); experiment: Inhibition of binding of [3H]quinuclidinyl benzilate to muscarinic receptors in membranes of CHO cells transfected with Muscarinic acetylcholine receptor M2; type: cell membranes
T7 sequence (P08172 whole entry): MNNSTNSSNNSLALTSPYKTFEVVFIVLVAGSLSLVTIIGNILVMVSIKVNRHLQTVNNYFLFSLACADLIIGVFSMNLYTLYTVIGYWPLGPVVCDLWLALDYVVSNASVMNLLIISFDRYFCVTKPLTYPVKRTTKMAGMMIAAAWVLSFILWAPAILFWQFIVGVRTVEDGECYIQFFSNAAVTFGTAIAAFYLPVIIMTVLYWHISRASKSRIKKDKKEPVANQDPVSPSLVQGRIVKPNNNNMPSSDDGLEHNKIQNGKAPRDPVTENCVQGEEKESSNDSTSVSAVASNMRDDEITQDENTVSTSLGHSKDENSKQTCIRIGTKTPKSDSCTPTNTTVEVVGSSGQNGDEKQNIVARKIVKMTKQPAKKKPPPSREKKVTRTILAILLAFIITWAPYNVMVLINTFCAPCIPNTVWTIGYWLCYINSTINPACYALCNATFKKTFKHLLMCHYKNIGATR

[12] = biological target: Muscarinic acetylcholine receptor M3 (Homo sapiens, UniProt P20309); experiment: Inhibition of binding of [3H]quinuclidinyl benzilate to muscarinic receptors in membranes of CHO cells transfected with Muscarinic acetylcholine receptor M3; type: cell membranes
[13] = biological target: Muscarinic acetylcholine receptor M1 (Homo sapiens) (UniProt P11229); experiment: Inhibition of binding of [3H]quinuclidinyl benzilate to human Muscarinic acetylcholine receptor M1 in membranes of transfected CHO cells at 300 uM concentration; settings: Membrane
Target sequence in this assay (P11229 whole entry, looked up): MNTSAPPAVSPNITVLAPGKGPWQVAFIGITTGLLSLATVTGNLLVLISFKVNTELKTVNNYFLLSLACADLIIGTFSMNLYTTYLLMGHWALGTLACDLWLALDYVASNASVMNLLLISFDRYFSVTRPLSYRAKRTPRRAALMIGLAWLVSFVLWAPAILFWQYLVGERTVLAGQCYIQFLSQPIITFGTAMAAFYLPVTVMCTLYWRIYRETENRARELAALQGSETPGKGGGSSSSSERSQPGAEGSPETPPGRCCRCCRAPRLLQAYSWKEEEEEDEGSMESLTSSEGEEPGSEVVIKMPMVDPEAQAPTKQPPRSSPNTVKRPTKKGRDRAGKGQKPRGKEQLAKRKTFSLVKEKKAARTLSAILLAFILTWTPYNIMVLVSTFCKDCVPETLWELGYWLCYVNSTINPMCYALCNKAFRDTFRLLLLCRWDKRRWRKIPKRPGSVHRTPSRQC

[14] = biological target: T5, Muscarinic acetylcholine receptor M1; experiment: Affinity versus [3H]oxotremorine M (agonist) binding to Muscarinic acetylcholine receptor M1 in Rat Cerebral Cortical Membranes, (Kd=[…])

T4 sequence (P09483 whole entry): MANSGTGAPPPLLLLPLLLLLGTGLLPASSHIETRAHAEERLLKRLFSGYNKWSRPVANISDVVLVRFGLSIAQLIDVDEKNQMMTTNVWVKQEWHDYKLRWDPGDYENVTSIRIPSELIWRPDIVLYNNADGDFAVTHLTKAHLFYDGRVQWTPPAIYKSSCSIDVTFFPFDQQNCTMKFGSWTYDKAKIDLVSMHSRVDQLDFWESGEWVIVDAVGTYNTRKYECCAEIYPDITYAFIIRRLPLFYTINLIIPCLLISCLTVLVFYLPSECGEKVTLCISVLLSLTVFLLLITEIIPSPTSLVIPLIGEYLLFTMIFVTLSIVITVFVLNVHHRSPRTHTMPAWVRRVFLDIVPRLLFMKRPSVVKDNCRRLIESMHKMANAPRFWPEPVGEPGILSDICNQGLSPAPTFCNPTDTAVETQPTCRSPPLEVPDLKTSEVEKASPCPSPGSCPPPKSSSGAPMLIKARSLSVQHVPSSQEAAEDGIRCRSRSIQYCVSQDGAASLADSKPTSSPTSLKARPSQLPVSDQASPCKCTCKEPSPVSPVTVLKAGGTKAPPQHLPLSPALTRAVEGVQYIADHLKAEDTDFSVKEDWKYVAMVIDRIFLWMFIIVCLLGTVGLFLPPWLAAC
T4 sequence (P12390 whole entry): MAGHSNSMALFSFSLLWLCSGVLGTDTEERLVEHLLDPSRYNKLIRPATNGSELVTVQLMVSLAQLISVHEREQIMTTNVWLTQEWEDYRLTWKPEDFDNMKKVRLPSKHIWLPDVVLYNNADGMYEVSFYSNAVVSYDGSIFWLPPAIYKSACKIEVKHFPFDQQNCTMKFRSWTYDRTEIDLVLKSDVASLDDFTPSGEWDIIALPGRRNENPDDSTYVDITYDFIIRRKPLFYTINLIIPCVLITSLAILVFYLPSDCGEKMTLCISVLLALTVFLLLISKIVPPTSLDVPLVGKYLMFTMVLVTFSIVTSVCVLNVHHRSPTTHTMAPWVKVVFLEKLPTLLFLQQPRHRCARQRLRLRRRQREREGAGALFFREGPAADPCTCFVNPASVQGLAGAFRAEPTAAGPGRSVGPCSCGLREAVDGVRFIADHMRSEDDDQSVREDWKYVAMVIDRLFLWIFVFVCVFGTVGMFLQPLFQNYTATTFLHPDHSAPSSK
Sequence of Muscarinic acetylcholine receptor M3 (P20309 whole entry): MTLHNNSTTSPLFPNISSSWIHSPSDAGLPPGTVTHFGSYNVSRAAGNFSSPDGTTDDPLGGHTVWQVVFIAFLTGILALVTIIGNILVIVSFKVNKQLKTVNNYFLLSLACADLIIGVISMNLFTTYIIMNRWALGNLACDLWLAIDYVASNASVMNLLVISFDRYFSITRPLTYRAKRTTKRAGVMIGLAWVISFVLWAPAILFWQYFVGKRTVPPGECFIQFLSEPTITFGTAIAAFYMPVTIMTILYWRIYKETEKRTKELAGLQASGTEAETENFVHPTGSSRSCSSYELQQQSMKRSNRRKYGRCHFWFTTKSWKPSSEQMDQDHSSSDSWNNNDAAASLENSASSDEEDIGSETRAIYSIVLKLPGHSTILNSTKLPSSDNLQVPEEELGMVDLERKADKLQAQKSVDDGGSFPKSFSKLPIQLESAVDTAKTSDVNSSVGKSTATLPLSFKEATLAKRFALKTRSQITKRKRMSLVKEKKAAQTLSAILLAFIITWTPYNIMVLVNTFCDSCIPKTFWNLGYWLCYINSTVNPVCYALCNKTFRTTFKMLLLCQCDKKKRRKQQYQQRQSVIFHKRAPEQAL

Compound | inhibition [1] | inhibition [2] | inhibition [3] | further results
COC(=O)C1CC2NC1CCC2=O (stereo unspecified) | 15% | 0% | 15% | 
COC(=O)[C@H]1CC2NC1CC[C@H]2OC(C)=O (stereo partly specified) | 19% | 1% | 19% | 
COC(=O)C1CC2CCCC1N2 (stereo unspecified) |  |  |  | inhibition [4]: 24%; Ki [5]: 0.15 µM; Ki [6]: 0.15 µM; Ki [7]: 260 nM; Ki [8]: 7.9 µM; Ki [9]: 480 nM; Ki [10]: 7.9 µM; Ki [11]: 480 nM; Ki [12]: 18 µM; inhibition [13]: 24%; Ki [14]: 260 nM
CC(=O)O[C@@H]1CCC2CCC1N2 (stereo partly specified) |  |  |  | Ki [5]: 24 µM; Ki [6]: 24 µM
CCSC1CCC2NC1CC2C(=O)OC (stereo unspecified) | 50% | 7% | 50% | 
CC(=O)O[C@@H]1CCC2NC1C[C@@H]2S(=O)(=O)c1ccccc1 (stereo partly specified) | 10% | 6% | 10% | 
CC(=O)O[C@H]1CCC2NC1C[C@@H]2S(=O)(=O)c1ccccc1 (stereo partly specified) | 16% | 0% | 16% | 
CC(=O)OC1CC2CC(=O)CC1N2 (stereo unspecified) | 13% | 11% | 13% | 

Source: ChEMBL document CHEMBL1131242, “6beta-Acetoxynortropane: a potent muscarinic agonist with apparent selectivity toward M2-receptors” (J Med Chem, 1998)
